These results are taken from ChEMBL document CHEMBL2021852 (ACS Med Chem Lett, 2011).

One data set deals with Cytochrome P450 3A4 (Homo sapiens, UniProt P08684). The experiment in a line: Inhibition of CYP3A4 using testosterone as substrate in human liver microsome for 20 mins by HPLC analysis. It counts as ADME, microsomes. In outline:
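CYP3A4 inhibition measured in human liver microsomes; IC50 is the average of at least two replicates.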
For orientation: Liver microsomes are a subcellular fraction often used to study metabolism.

Data set [1] is described as follows: Half life in rat at 0.8 mg/kg, iv. It counts as ADME, organism-based. The arrangement: dose 0.8 mg/kg, route intravenous. As to conditions: in vivo. In outline: (§1)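 Compounds were dosed as fumarate salts in separate intravenous and oral arms. Oral AUC(0–t), IV half-life, IV clearance, Vss and oral bioavailability (F) were derived from the plasma levels.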
Data set [2] can be described thus: Oral bioavailability in rat at 4 mg/kg. The note with it: in vivo. It counts as ADME, organism-based. Summed up: as §1
Data set [3] in a line: Volume of distribution at steady state in rat at 0.8 mg/kg, iv and 4 mg/kg, po. The note with it: in vivo, read-out: Vdss. It counts as ADME, organism-based. In outline:
as §1

Data set [4] can be described thus: AUC (0 to t) in rat at 4 mg/kg, po. Type of data set: ADME, organism-based. The arrangement: dose 4 mg/kg, route oral. As to conditions: plasma. Summed up: as §1
Data set [5] can be described thus: Clearance in rat at 0.8 mg/kg, iv. It counts as ADME, organism-based. The arrangement: dose 0.8 mg/kg, route intravenous. As to conditions: in vivo. In outline:
as §1

The target of data set [6] is T1, Renin (Homo sapiens, UniProt P00797).
T1 sequence (P00797 whole entry): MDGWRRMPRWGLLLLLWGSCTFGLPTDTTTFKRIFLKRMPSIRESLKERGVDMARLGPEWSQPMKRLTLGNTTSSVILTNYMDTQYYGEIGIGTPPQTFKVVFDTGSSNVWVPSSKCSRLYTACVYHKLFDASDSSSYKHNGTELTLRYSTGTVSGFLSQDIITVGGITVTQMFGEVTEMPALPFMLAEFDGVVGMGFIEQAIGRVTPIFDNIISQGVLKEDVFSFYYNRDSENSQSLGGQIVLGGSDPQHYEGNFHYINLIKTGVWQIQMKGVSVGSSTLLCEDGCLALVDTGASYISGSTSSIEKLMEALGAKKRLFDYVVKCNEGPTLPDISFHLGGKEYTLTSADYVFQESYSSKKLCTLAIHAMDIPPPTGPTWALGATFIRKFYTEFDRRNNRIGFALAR
The data set is described as follows: Inhibition of renin in human plasma assessed as formation of angiotensin1 product after 90 mins by competitive radioimmunoassay. Summed up: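 IC50 for renin inhibition determined in the presence of human plasma; each value is the average of at least two replicates.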

The target of data set [7] is T1, Renin. The experiment in a line: Inhibition of human recombinant renin using DABCYL-gamma-Abu-Ile-His-Pro-Phe-His-Leu-Val-Ile-His-Thr-EDANS as substrate for 60 mins by fluorimetry. Summed up:
(§2)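 Purified recombinant human renin measured in buffer; each value is the average of at least two replicates.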

The nature of data set [8]: Volume of distribution at steady state in rat at 1.6 mg/kg, iv and 8 mg/kg, po. It counts as ADME, organism-based. The note with it: in vivo, read-out: Vdss. Summed up: as §1
Data set [9] in a line: Oral bioavailability in cynomolgus monkey at 1 mg/kg. It counts as ADME, organism-based, Macaca fascicularis. As to conditions: in vivo. In outline: as §1
A short description of data set [10]: AUC (0 to t) in cynomolgus monkey at 1 mg/kg, po. Type of data set: ADME, organism-based, Macaca fascicularis. More on the design: dose 1 mg/kg, route oral. The note with it: plasma. In outline: as §1
Data set [11] in a line: Half life in rat at 1.6 mg/kg, iv. It counts as ADME, organism-based. More on the design: dose 1.6 mg/kg, route intravenous. As to conditions: in vivo. In outline: as §1
Data set [12] is described as follows: AUC (0 to t) in rat at 8 mg/kg, po. Type of data set: ADME, organism-based. More on the design: dose 8 mg/kg, route oral. The note with it: plasma. Summed up:
as §1

The nature of data set [13]: Volume of distribution at steady state in cynomolgus monkey at 1 mg/kg, iv and 1 mg/kg, po. Type of data set: ADME, organism-based, Macaca fascicularis. As to conditions: in vivo, read-out: Vdss. In outline: as §1
A short description of data set [14]: Half life in cynomolgus monkey at 1 mg/kg, iv. It counts as ADME, organism-based, Macaca fascicularis. The arrangement: dose 1 mg/kg, route intravenous. As to conditions: in vivo. Summed up: as §1
The nature of data set [15]: Oral bioavailability in rat at 8 mg/kg. As to conditions: in vivo. Type of data set: ADME, organism-based. In outline:
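Rats given compound as the fumarate salt, intravenously and by mouth in separate arms. Oral AUC(0–t), IV half-life, IV clearance, Vss and F were tabulated. The oral dose was 8.0 mg/kg, paired with an IV dose of 1.6 mg/kg.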

Data set [16] is described as follows: Clearance in rat at 1.6 mg/kg, iv. It counts as ADME, organism-based. More on the design: dose 1.6 mg/kg, route intravenous. As to conditions: in vivo. Summed up: as §1
Data set [17] can be described thus: Oral bioavailability in cynomolgus monkey at 2 mg/kg. It counts as ADME, organism-based, Macaca fascicularis. The note with it: in vivo. Summed up: as §1
The nature of data set [18]: Half life in rat at 2 mg/kg, iv. As to conditions: in vivo. More on the design: dose 2 mg/kg, route intravenous. It counts as ADME, organism-based. In outline:
as §1

A short description of data set [19]: AUC (0 to t) in dog at 1 mg/kg, po. It counts as ADME, organism-based, Canis lupus familiaris. More on the design: dose 1 mg/kg, route oral. As to conditions: plasma. In outline: as §1
Data set [20] in a line: Clearance in cynomolgus monkey at 1 mg/kg, iv. The arrangement: dose 1 mg/kg, route intravenous. Type of data set: ADME, organism-based, Macaca fascicularis. The note with it: in vivo. Summed up: as §1
Data set [21] is described as follows: Clearance in dog at 1 mg/kg, iv. Type of data set: ADME, organism-based, Canis lupus familiaris. More on the design: dose 1 mg/kg, route intravenous. The note with it: in vivo.
Data set [22] in a line: AUC (0 to t) in rat at 10 mg/kg, po. It counts as ADME, organism-based. More on the design: dose 10 mg/kg, route oral. As to conditions: plasma. Summed up: as §1
The nature of data set [23]: Oral bioavailability in dog at 1 mg/kg. Type of data set: ADME, organism-based, Canis lupus familiaris. As to conditions: in vivo. In outline:
as §1

Data set [24] in a line: Half life in dog at 1 mg/kg, iv. As to conditions: in vivo. The arrangement: dose 1 mg/kg, route intravenous. It counts as ADME, organism-based, Canis lupus familiaris.
The target of data set [25] is T1, Renin. The data set is described as follows: Inhibition of human recombinant renin using H-Asp-Arg-Val-Tyr-Ile-His-Pro-Phe-His-Leu-Val-Ile-His-Asn-OH as substrate assessed as formation of angiotensin1 product after 2 hrs by competive radioimmunoassay. In outline:
as §2

The term IC50 denotes the midpoint of a concentration-inhibition curve. The half-life is the time in which the quantity being followed falls by half. Usually bioavailability stands for the share of a dose that reaches the circulation, judged against a reference dose that is usually intravenous. The AUC(0-t) is the area under the concentration-time curve up to a stated or last time point. As a reminder, the clearance is the rate of elimination divided by the concentration.

Sequence of Cytochrome P450 3A4 (P08684 whole entry): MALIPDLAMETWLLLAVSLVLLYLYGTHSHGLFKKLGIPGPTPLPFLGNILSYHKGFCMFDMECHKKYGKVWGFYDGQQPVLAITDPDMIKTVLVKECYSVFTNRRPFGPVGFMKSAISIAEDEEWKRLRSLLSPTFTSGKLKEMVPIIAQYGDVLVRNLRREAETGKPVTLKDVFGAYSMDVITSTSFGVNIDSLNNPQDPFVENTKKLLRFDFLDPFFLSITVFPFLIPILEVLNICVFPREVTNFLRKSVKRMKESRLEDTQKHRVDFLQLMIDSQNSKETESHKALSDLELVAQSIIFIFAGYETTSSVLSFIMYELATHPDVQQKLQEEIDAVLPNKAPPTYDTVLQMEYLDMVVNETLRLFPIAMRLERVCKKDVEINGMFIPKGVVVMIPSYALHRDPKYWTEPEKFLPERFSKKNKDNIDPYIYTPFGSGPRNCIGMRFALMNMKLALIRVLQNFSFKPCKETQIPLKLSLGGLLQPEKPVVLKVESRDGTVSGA

Regarding `CNC[C@H](CC1CCCCC1)NC(=O)N1CCC[C@@H]([C@@H](OCCNC(=O)OC)c2cccc(Cl)c2)C1`, on Cytochrome P450 3A4, the concentration for half-maximal inhibition (IC50) is 4600 nM.

Turning to `COCCCC[C@@](O)(c1cccc(Cl)c1F)[C@@H]1CCCN(C(=O)NC[C@@H](N)CC2CCCCC2)C1.O=C(O)/C=C/C(=O)O`, the half-life in [1] is 51 h. The bioavailability in [2] is 29.5%. Further, the Vd in data set [3] turned out to be 101 L/kg. In data set [4], this compound registered an AUC(0-t) of 269 ng·h/mL. This compound came in with a clearance in data set [5] of 47 mL/min/kg.

For the compound `CNC[C@H](CC1CCCCC1)NC(=O)N1CCC[C@@H]([C@@](O)(CCCCOC)c2cccc(Cl)c2F)C1`, the IC50 on Renin [6] stood at 9.4 nM; at Renin [7], 0.73 nM.

In the case of `CNC[C@H](CC1CCCCC1)NC(=O)N1CCC[C@@H]([C@@H](OCCNC(=O)OC)c2cccc(Cl)c2)C1.O=C(O)/C=C/C(=O)O`, the values for the Vd in data set [8] and in [13] were 19 L/kg and 9.8 L/kg, respectively. Also, the bioavailability in data set [9] was 9.9%; in [15], 9.4%. The figures for the AUC(0-t) in data set [10] and in data set [12] were 130 ng·h/mL and 301 ng·h/mL, respectively. Moreover, the figures for the half-life in data set [11] and in [14] were 16.2 h and 23.3 h, respectively. This compound returned a clearance in data set [16] of 36 mL/min/kg.

As to `COCCCOc1cc(C[C@@H](C[C@H](N)[C@@H](O)C[C@H](C(=O)NCC(C)(C)C(N)=O)C(C)C)C(C)C)ccc1OC.COCCCOc1cc(C[C@@H](C[C@H](N)[C@@H](O)C[C@H](C(=O)NCC(C)(C)C(N)=O)C(C)C)C(C)C)ccc1OC.O=C(O)/C=C/C(=O)O` [ALISKIREN FUMARATE], the bioavailability in data set [17] worked out at 1.4%; in data set [23] it was 11%. The half-life in data set [18] was 39.6 h; in data set [14], 14.7 h; in [24] it was 16.3 h. The results for the AUC(0-t) in data set [19] and in data set [22] were 149 ng·h/mL and 21 ng·h/mL, respectively. In addition, the results for the clearance in data set [20] and in data set [21] were 2.5 mL/min/kg and 11 mL/min/kg, respectively.

`CNC[C@@H](NC(=O)N1CCC[C@@H]([C@@H](OCCNC(=O)OC)c2cccc(Cl)c2)C1)[C@@H](O)C1CCCCC1`: the 50% inhibitory concentration (IC50) on Renin [6] is 1.06 nM; on Renin [7], 0.33 nM; against Cytochrome P450 3A4, 7100 nM; on Renin [25], 0.15 nM.

With `COCCCC[C@@](O)(c1cccc(Cl)c1F)[C@@H]1CCCN(C(=O)NC[C@@H](N)CC2CCCCC2)C1`, the IC50 came to 69 nM at Renin [6], 2.2 nM on Renin [7], 2910 nM at Cytochrome P450 3A4 and 0.27 nM at Renin [25].
